ChEMBL document CHEMBL2157978, “Design, synthesis, and biological evaluation of nonsteroidal cycloalkane[d]isoxazole-containing androgen receptor modulators” (J Med Chem, 2012)
Where a chain is given by its changes, count along the chain named. pIC50: −log10 of the molar value. Active and inactive are the calls of the source.

How the values were obtained:
[1] = molecular target: T1, Androgen receptor (Homo sapiens) (UniProt P10275); assay: Agonist activity at wild type human androgen receptor expressed in COS-1 cells co-transfected with pSG5 assessed as effect on testosterone induced luciferase activity at 10 uM after 18 hrs relative untreated control; assay type: functional, cell-based
T1 sequence (whole entry): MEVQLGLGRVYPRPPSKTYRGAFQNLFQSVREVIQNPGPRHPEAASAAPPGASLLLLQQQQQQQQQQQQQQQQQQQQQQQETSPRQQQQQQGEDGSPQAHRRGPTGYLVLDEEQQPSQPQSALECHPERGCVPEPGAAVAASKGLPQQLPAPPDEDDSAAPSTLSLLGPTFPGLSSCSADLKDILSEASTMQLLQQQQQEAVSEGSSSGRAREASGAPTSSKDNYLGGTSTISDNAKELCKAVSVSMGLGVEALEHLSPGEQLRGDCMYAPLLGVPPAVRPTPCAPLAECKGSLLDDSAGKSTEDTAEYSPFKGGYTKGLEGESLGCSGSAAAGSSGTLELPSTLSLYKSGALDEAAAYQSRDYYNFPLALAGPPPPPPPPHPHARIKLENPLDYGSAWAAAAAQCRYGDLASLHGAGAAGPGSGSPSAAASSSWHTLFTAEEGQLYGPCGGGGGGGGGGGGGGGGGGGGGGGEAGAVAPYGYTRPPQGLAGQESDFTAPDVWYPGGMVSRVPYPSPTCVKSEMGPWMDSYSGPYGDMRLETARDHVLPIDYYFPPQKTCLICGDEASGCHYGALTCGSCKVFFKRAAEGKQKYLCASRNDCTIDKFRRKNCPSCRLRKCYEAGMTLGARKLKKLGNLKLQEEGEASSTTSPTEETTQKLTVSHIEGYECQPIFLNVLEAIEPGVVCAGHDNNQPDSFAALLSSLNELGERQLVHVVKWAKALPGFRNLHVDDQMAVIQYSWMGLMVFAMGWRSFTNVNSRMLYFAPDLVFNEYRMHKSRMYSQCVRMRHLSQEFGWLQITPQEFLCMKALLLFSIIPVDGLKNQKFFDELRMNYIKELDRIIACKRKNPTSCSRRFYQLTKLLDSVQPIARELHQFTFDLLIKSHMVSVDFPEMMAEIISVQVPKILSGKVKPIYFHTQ

[2] = molecular target: Luciferin 4-monooxygenase (Photinus pyralis) (UniProt P08659); assay: Inhibition of Photinus pyralis recombinant luciferase at 10 uM incubated for 20 mins
Sequence of Luciferin 4-monooxygenase (Photinus pyralis) (P08659 whole entry): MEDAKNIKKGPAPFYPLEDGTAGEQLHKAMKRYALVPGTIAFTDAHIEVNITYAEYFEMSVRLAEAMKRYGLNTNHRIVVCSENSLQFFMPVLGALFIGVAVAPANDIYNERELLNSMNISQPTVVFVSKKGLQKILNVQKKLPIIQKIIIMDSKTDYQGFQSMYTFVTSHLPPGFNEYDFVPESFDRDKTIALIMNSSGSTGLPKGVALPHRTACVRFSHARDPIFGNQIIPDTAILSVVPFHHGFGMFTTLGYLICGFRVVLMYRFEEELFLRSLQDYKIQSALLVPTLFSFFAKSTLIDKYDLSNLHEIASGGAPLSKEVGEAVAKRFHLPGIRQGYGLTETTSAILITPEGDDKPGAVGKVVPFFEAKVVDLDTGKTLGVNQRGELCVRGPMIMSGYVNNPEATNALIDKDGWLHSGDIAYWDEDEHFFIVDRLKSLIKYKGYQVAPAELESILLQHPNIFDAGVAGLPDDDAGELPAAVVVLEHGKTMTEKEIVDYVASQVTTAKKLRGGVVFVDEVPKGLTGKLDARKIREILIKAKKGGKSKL
How it was run: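 Purified firefly luciferase diluted to 0.1 μg/mL in 1x Reporter Lysis Buffer, with compound added from ethanol stocks (10⁻³–10⁻⁷ mol/L dilutions) in triplicate. Incubated 20 min at rt, then luciferase substrate added and luminescence read. Blank (lysis buffer) and ethanol-vehicle controls were included.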

Androgen receptor = molecular target: T2, Androgen receptor (Homo sapiens, UniProt P10275); assay: Displacement of [3H]R1881 from wild type human androgen receptor expressed in COS-1 cells co-transfected with pSG5 after 2 hrs by scintillation assay
T2 sequence (P10275 whole entry): T1 sequence (whole entry)

[3] = molecular target: T1, Androgen receptor (Homo sapiens); assay: Agonist activity at wild type human androgen receptor expressed in COS-1 cells co-transfected with pSG5 assessed as effect on testosterone induced luciferase activity at 1 nM to 10 uM after 18 hrs relative untreated control; assay type: functional, cell-based
How it was run: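 COS-1 cells were seeded in DMEM with 10% dextran-charcoal-treated FBS. After switching to 2.5% FBS, they were transfected for 24 h with pSG5-hAR, the pProbasin(−285/+32)-Luc reporter and a pCMVβ internal control. […] Luciferase was normalized to β-galactosidase and protein.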

[4] = molecular target: T1, Androgen receptor (Homo sapiens); assay: Potency index, ratio of RBA of hydroxyflutamide to RBA of compound for human androgen receptor
[5] = tested on: T3, Androgen receptor (Homo sapiens), P10275 [W742L]; assay: Antagonist activity at human Androgen receptor W741L mutant expressed in COS-1 cells co-transfected with pSG5 assessed as reduction in testosterone induced luciferase activity at 10 uM after 18 hrs relative untreated control; assay type: functional, cell-based
T3 sequence (whole entry): T1 sequence (whole entry) with W742L
How it was run: (§1)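 COS-1 cells were grown in DMEM with dextran-charcoal-treated FBS (2.5% during transfection). They were transfected for 24 h with pSG5-hART877A or pSG5-hARW741L, plus the pProbasin(−285/+32)-Luc reporter and a pCMVβ control.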

[6] = tested on: Androgen receptor (Homo sapiens), P10275 [T878A]; assay: Antagonist activity at human Androgen receptor T877A mutant expressed in COS-1 cells co-transfected with pSG5 assessed as reduction in testosterone induced luciferase activity at 10 uM after 18 hrs relative untreated control; assay type: functional, cell-based; how it was run: as §1
Sequence of Androgen receptor (Homo sapiens), P10275 [T878A] (P10275 whole entry T878A): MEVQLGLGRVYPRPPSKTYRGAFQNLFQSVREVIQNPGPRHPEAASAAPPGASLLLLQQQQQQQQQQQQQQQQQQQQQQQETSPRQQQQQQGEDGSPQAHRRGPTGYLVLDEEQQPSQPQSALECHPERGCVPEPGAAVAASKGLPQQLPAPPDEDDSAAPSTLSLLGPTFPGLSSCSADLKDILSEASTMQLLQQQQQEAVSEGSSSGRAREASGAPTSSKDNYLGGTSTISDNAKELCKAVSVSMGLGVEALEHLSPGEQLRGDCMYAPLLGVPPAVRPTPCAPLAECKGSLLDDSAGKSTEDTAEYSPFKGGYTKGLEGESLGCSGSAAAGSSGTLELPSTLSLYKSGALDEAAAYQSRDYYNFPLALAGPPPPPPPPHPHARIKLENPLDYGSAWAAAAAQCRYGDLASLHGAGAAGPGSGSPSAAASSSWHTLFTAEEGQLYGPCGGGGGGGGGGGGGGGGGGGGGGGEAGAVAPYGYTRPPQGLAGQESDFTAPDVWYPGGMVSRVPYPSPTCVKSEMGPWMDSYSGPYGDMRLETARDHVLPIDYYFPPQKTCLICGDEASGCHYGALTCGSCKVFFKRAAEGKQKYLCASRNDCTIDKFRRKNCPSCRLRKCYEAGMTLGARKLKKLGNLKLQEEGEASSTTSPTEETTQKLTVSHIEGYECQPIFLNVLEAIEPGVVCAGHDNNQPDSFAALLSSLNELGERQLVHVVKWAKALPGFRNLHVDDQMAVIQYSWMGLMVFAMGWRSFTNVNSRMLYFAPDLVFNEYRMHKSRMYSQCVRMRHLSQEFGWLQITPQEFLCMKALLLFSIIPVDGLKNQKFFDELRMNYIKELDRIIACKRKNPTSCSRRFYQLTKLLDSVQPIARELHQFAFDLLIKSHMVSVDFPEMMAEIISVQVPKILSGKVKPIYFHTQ

[7] = molecular target: T1, Androgen receptor (Homo sapiens); assay: Potency index, ratio of RBA of (R)-bicalutamide to RBA of compound for human androgen receptor

SMILES	Activity [1]	inhibition [2]	pIC50 (Androgen receptor)	Activity [3]	Ratio [4]	Activity [5]	Activity [6]	Ratio [7]
Fc1ccc(C2=NOC3CCCCCC23)cc1C(F)(F)F (racemic)	inactive	inactive	4.96	–	–	–	–	–
N#Cc1ccc(C2=NOC3CCCCCC23)cc1C(F)(F)F (racemic)	inactive	inactive	7.36	–	–	–	–	–
O=[N+]([O-])c1ccc(C2=NOC3CCCC23)c(C(F)(F)F)c1 (racemic)	inactive	inactive	6.57	–	–	–	–	–
N#Cc1ccc(C2=NOC3CCCCC23)cc1C(F)(F)F (racemic)	inactive	inactive	7.56	inactive	8	Active	Active	4
O=[N+]([O-])c1ccc(C2=NOC3CCCCC23)cc1C(F)(F)F (racemic)	inactive	inactive	6.92	inactive	–	Active	Active	–
N#Cc1ccc(C2=NOC3CCCC23)c(C(F)(F)F)c1 (racemic)	inactive	inactive	6.35	–	–	–	–	–

Further lines, with some results ahead:

Activity [1]	inhibition [2]	pIC50 (Androgen receptor)	SMILES	Activity [3]	Ratio [4]	Activity [5]	Activity [6]	Ratio [7]
inactive	inactive	6.98	O=[N+]([O-])c1ccc(C2=NOC3CCCCCC23)cc1C(F)(F)F (racemic)	–	–	–	–	–
inactive	inactive	5.83	Fc1ccc(C2=NOC3CCCC23)cc1C(F)(F)F (racemic)	–	–	–	–	–
inactive	inactive	5.96	Fc1ccc(C2=NOC3CCCCC23)cc1C(F)(F)F (racemic)	–	–	–	–	–
